High-throughput results (PubChem)
TAAR1 antagonist: human TAAR1 antagonism | Q96RJ0 | CHO RD-HGA16 TAAR1, Fluo-8 calcium fluorescence, antagonist | inhibition, % at 3 µM | actives 1.5% (n = 360,000);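 active = inhibition above a per-plate cutoff, the mean inhibition of test compounds on that plate plus 3 SD, cut at about 49% in these data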;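 also: 0% = DMSO plus EC80 beta-PEA response and 100% = DMSO alone without agonist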
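System: CHO RD-HGA16 cells bearing hTAAR1. Reagent: EC80 β-phenethylamine stimulus. Schedule: seeding 17-24 h prior, 75-min 37 °C, 30-min RT dye loading. Signal: Fluo-8 intracellular calcium dye fluorescence, real-time kinetic reads. Read-out: % inhibition from peak post-agonist over basal fluorescence ratio. Benchmarks: vehicle wells and EC80 agonist wells. Replicates: n of 1.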
V1aR counter: counter-screen for oxytocin receptor agonists: human V1a receptor agonists. CHO-V1R cells, Fluo-8 calcium fluorescence, agonist mode; 0% DMSO, 100% 3 nM vasopressin. actives 0.25% (n = 320,000). activation, % at 3 µM;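 active = activation above the mean activation of all tested compounds plus 3 SD, per screening run, cut at about 20% in these data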;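 also: signal is peak over basal fluorescence ratio across a 100 second FLIPR read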
TAAR1 ag: human TAAR1 agonism; Q96RJ0; CHO RD-HGA16 TAAR1, Fluo-8 calcium fluorescence; vehicle wells 0%, saturating PEA agonist 100%; activation, % at 3 µM; actives 0.99% (n = 360,000); AID 624467;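 active = activation above the mean activation of all test compounds in the run plus 3 SD, cut at about 38% in these data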
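System: CHO-derived RD-HGA16 cells with stable Gα16 and human TAAR1 / Times: 17-24 h plating, Fluo-8 75 min 37 °C, 30 min RT / Technique: calcium-sensitive Fluo-8 signal, excitation 470-495, emission 515-575 nm / Measure: % activation relative to PEA EC100 response / Benchmarks: DMSO and PEA EC100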
OXTR potentiate: potentiators of human oxytocin receptor | P30559 | CHO-OTR cells, Fluo-8 calcium fluorescence, potentiator mode; 0% = oxytocin EC15, 100% = EC100 | activation, % at 3 µM | actives 0.061% (n = 320,000) | AID 2445;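 active = activation above that plate's cutoff, the mean activation of tested compounds plus 3 SD, cut at about 6.6% in these data, passing the limit was not always enough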;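 also: 100% uses oxytocin at 75 nM as the full agonist control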
Target sequence (P30559 whole entry, looked up): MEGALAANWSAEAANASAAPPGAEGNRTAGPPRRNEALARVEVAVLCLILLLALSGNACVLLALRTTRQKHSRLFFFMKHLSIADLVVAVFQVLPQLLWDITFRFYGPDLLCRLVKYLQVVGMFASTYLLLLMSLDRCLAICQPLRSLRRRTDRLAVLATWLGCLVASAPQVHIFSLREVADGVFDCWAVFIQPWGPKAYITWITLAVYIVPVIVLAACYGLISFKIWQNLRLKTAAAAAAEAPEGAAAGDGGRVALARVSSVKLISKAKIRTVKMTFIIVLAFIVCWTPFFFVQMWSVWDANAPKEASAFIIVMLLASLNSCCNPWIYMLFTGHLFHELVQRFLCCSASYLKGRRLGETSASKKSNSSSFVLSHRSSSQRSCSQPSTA
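Assay system: CHO cell line stably expressing human OTR. Reagent: EC15 oxytocin agonist. Dosing: single dose, 3.0 µM nominal final compound concentration. Timing: compound 6 min at room temperature before oxytocin, 100 s read. Signal: kinetic Fluo-8 calcium fluorescence. Controls: oxytocin EC15 low and EC100 high.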
OXTR agonist: human OXTR agonism; actives 0.32% (n = 320,000); activation, % at 3 µM; P30559; AID 2435; CHO-OTR cells, Fluo-8 calcium fluorescence; normalized: DMSO 0%, oxytocin 100%;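 active = activation above the mean of all tested compounds plus 3 SD, cutoff set per screening run, cut at about 20% in these data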;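 also: peak over basal fluorescence ratio from a 100 s FLIPR kinetic read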
OXTR ag confirm: human OXTR agonism, confirmation; actives 20% (n = 390); AID 434963; shares compounds with OXTR agonist; activation, % at 3 µM; CHO-OTR cells, Fluo-8 calcium fluorescence, agonist;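 active = mean activation above about 20% derived from the earlier single-dose screen, limit read from the data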;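 also: peak over minimum fluorescence ratio per well during a 100 second FLIPR read; 0% = DMSO alone and 100% = oxytocin high control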
V1aR counter 3x: activates V1a receptor in oxytocin agonist counter-screen | shares compounds with OXTR agonist | activation, % at 3 µM | CHO-V1R cells, Fluo-8 calcium fluorescence | AID 434991 | actives 10% (n = 390);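 active = mean activation over triplicate exceeds the hit threshold set in the earlier primary screen, cut at about 20% in these data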;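 also: peak over basal fluorescence ratio within a 100 second read; 0% = DMSO alone and 100% = 3 nM vasopressin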
* marks the source's active call; other numbers are inactive results; . = no result given; ! = repeats disagree. Most compounds without a hit are left out; they make up all but 2.3% or so of the library.

SMILES	TAAR1 antagonist	V1aR counter	TAAR1 ag	OXTR potentiate	OXTR agonist	OXTR ag confirm	V1aR counter 3x
CC(C(=O)Nc1ccc2c(c1)OCO2)c1ccc([N+](=O)[O-])cc1 (stereo not drawn)	15	19	37	-17	20*	22*	18
O=C(NCc1ccccc1)c1sc(=S)n2c1[nH]c(=O)c1ccccc12	3	13	44*	-23	21*	12	11
CN1CCN(C2CN(Cc3cn(Cc4cccc(C(F)(F)F)c4)nn3)S(=O)(=O)C2)CC1 (stereo not drawn)	-8	.	1	.	.	.	.
C=CCN1C(C(=O)OCC)CSCCS1(=O)=O (stereo not drawn)	6	.	3	.	.	.	.
CCCCC1(c2ccc(F)cc2)NC(=O)N(CC(=O)Nc2ccc(N3CCOCC3)cc2)C1=O (stereo not drawn)	29	12	37	-11	21*	10	9
CCOC(=O)c1c(C)n(-c2ccc(C)cc2)c2ccc(OCC(O)CNCC3CCCO3)cc12 (stereo not drawn)	.	10	.	-11	20*	9	3
CC(C)(C)c1ccc(C(=O)CCC(=O)OCC(=O)NCCc2ccc(S(N)(=O)=O)cc2)cc1	62*	16	24	-12	20*	7	9
Cc1nc2ccccc2c(=O)n1NC(=O)C1CCCCC1	2	0	-3	-4	-1	.	.
COc1ccc(C2=NO[C@@H]3C(=O)N(C4CCCCC4)C(=O)[C@H]23)cc1OC	23	18	12	-8	21*	12	13
Cn1nc(C(=O)OCC(=O)c2ccc[nH]2)c2ccccc2c1=O	-5	1	2	-6	0	.	.
COc1ccc(NC(=O)COC(=O)c2cccc(S(=O)(=O)N(C)C)c2)cc1	15	.	2	.	.	.	.
C=CCNc1ncnc2c1[nH]c1ccc(Cl)cc12	10	12	23	-6	22*	12	10
CS(=O)(=O)N1CCCC(c2nc(-c3ccc(S(=O)(=O)NCc4ccccc4)cc3)no2)C1 (stereo not drawn)	.	13	.	-9	20*	12	11
CCN1CCc2c(sc(NC(=O)Cc3ccccc3)c2C(N)=O)C1	-41	0	16	-9	0	.	.
Cc1ccccc1S(=O)(=O)N(C)C[C@H]1OCc2cnnn2CCCC(=O)N([C@H](C)CO)C[C@@H]1C	-7	.	1	.	.	.	.
CCCCCCCCNC(C)C(O)c1ccc(SC(C)C)cc1 (stereo not drawn)	5	4	33	-8	23*	2	6
CNC(=O)c1[nH]cnc1C(=O)Nc1cccc(OC)c1	5	1	5	-18	32*	-1	0
CNC[C@H](Cc1ccccc1)NC[C@@H](Cc1cccc2ccccc12)NCCc1ccc(C)cc1	50*	7	43*	-9	21*	10	9
COc1ccc(C2=NO[C@@H]3C(=O)N(c4ccc5c(c4)OCCO5)C(=O)[C@H]23)cc1OC	1	4	14	-1	6	.	.
COCCN1C(=O)CSCC1(C)C(=O)Nc1ccc2c(c1)OCCO2 (stereo not drawn)	-7	.	0	.	.	.	.
OC(c1ccccc1)(c1ccccc1)C1CCN(CCCOc2cccc(OC(F)(F)F)c2)CC1	37	.	20	.	.	.	.
CCOc1cc(CNC2CCCC2)cc(Cl)c1OCc1ccc(F)cc1	16	10	40*	-12	21*	6	4
COc1ccc(C2C=C(c3ccc(C)cc3)Nc3ncnn32)cc1 (stereo not drawn)	5	.	-2	.	.	.	.
Cc1cc(-c2n[nH]c(=S)n2/N=C/c2ccc(Cl)c([N+](=O)[O-])c2)n[nH]1	-22	0	4	-5	0	.	.
CC1CCN(C(=O)c2ncn3c2C(=O)N[C@H](C)C3)CC1	7	.	0	.	.	.	.
SMILES	TAAR1 antagonist	V1aR counter	TAAR1 ag	OXTR potentiate	OXTR agonist	OXTR ag confirm	V1aR counter 3x
FC(F)(F)c1cccc(-c2nc3nc(Cl)c(Cl)nc3[nH]2)c1	.	11	.	-25	22*	14	10
COc1ccc(OC)c(-c2cc(C3CCN(c4ncccc4[N+](=O)[O-])CC3)[nH]n2)c1	10	1	6	-14	0	.	.
Cc1c(NC(=O)c2cc(-c3cccs3)nc3ccccc23)c(=O)n(-c2ccccc2)n1C	46	0	20	-10	0	.	.
CC(=O)C1=C(C)N(Cc2ccc(Cl)cc2)C(=S)NC1c1cccc(Br)c1 (stereo not drawn)	16	.	0	.	.	.	.
CCOC(=O)c1ccc(NS(=O)(=O)c2ccc3c(c2)n(C)c(=O)n3C)cc1	-1	15	20	-23	30*	4	5
COc1ccc(NS(=O)(=O)c2ccc(C(=O)NCC3(N4CCOCC4)CCCCC3)cc2)cc1	11	18	57*	-9	24*	16	10
COC(=O)c1ccc2c(=O)n(CC3CCCO3)c(SCC(=O)Nc3ccccc3Cl)nc2c1 (stereo not drawn)	17	0	6	2	-1	.	.
CC(=O)C1=C(c2ccccc2)NC(=S)NC1c1cc(Cl)c(OC(C)C)c(Cl)c1 (stereo not drawn)	17	16	14	-8	20*	17	15
Cc1cc(OCC(=O)Nc2ccncc2)c(C)cc1Br	-2	17	16	-10	21*	11	10
CCC(C)N1C(=O)/C(=C/c2c(NCCCOC(C)C)nc3c(C)cccn3c2=O)SC1=S (stereo not drawn)	13	18	10	-7	21*	37*	85*
COc1cc(CNCc2ccccn2)ccc1OCc1ccc(Cl)cc1Cl	16	11	45*	-8	25*	5	2
COc1ccc2[nH]c(=O)c(CN(CCO)S(=O)(=O)c3ccc(C)cc3)cc2c1	-3	-1	0	-4	-1	.	.
CC(=O)Nc1ccc(S(=O)(=O)N(C)CC(=O)OCC(=O)NCc2ccco2)cc1	4	0	3	-5	2	.	.
Cc1ncc(CN2CCC(CO)(CCOc3ccccc3)CC2)s1	-37	0	1	-7	21*	0	0
CCOC(=O)C1=C(N)N2C(=O)C(C)SC2=C(C(=O)OC)C1c1ccccc1OC (stereo not drawn)	14	13	37*	-18	31*	7	8
Cc1nn(C)cc1C(C(=O)NC1CCCCC1)N(C(=O)Cc1cccs1)c1ccc(C(C)C)cc1 (stereo not drawn)	-5	1	18	-19	22*	5	3
COc1ccc(CC(=O)Oc2ccc(C(C)C)cc2)cc1S(=O)(=O)N1CCOCC1	22	3	4	-8	2	.	.
COC(=O)C1=C(C)N(Cc2ccccc2)C(=NCc2ccccc2)N[C@H]1c1cccc(F)c1	22	9	15	-10	20*	9	5
Cc1ccc(S(=O)(=O)c2c(C)nn(C(C)(C)C)c2OC(=O)C(C)(C)C)cc1	-7	6	26	-17	21*	1	3
